According to ChEMBL document CHEMBL2150901, “Synthesis and biological activity of tricyclic cycloalkylimidazo-, pyrimido- and diazepinopurinediones” (Eur J Med Chem, 2011):
The source made the active and inactive calls. No cut-off for these calls is given here.

Columns and labels:
Adenosine receptor A1 [1] = target: T1, Adenosine receptor A1 (Rattus norvegicus, UniProt P25099); test: Displacement of [3H]CCPA from adenosine A1 receptor in rat brain cortical membrane; type: cell membranes
T1 sequence (P25099 whole entry): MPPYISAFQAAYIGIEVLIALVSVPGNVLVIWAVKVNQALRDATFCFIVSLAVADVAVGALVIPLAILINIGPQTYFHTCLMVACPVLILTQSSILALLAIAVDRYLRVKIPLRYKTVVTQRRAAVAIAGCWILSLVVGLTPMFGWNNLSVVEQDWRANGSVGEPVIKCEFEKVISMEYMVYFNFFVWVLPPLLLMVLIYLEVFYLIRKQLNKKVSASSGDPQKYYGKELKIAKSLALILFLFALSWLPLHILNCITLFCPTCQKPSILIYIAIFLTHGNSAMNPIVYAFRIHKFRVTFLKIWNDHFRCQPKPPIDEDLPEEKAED

Mus musculus [2] = test: Anticonvulsant activity in F1 albino mouse assessed as protection against maximal electroshock-induced seizures at 300 mg/kg, ip after 1 hr; type: functional, organism-based; design: dose 300 mg/kg
Outline: (§1)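 Male albino F-1 mice (18–25 g), groups of 1–5 (rotorod 2–8). Compound given ip as a suspension in 0.5% methylcellulose at 30, 100 and 300 mg/kg. Seizures by maximal electroshock or subcutaneous pentylenetetrazole; neurotoxicity by rotorod. Read at 0.5 and 4 h, with some at 0.25, 1 and 2 h. Value is the minimum active dose, with protected (or toxic)/tested animals.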

Rattus norvegicus = species: Rattus norvegicus; test: Selectivity ratio of Ki for adenosine A1 receptor in rat brain cortical membrane to Ki for adenosine A2A receptor in rat brain striatal membrane; type: cell membranes
Outline: (§2)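 Ki ratios from radioligand competition binding. Rat A1 used brain cortical membranes and rat A2A used brain striatal membranes. Human A1 and A2A used membranes of CHO cells expressing the receptors. A1 radioligand [³H]CCPA; A2A radioligand [³H]MSX-2. Potent compounds were tested at 6–7 concentrations spanning 3 orders of magnitude.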

Mus musculus [3] = test: Anticonvulsant activity in F1 albino mouse assessed as protection against subcutaneous pentylenetetrazole-induced seizures at 300 mg/kg, ip after 0.5 hrs; type: functional, organism-based; design: dose 300 mg/kg; outline: as §1
Mus musculus [4] = test: Neurotoxicity in F1 albino mouse assessed as minimal motor impairment at 300 mg/kg, ip after 0.25 hrs by rotorod test; type: toxicity, organism-based; design: dose 300 mg/kg, route intraperitoneal; conditions: in vivo; outline: as §1
Mus musculus [5] = test: Neurotoxicity in F1 albino mouse assessed as minimal motor impairment at 300 mg/kg, ip after 4 hrs by rotorod test; type: toxicity, organism-based; design: dose 300 mg/kg, route intraperitoneal; conditions: in vivo; outline: as §1
Mus musculus [6] = test: Neurotoxicity in F1 albino mouse assessed as minimal motor impairment at 300 mg/kg, ip after 1 hr by rotorod test; type: toxicity, organism-based; design: dose 300 mg/kg, route intraperitoneal; conditions: in vivo; outline: as §1
Mus musculus [7] = test: Anticonvulsant activity in F1 albino mouse assessed as protection against maximal electroshock-induced seizures at 300 mg/kg, ip after 0.5 hrs; type: functional, organism-based; design: dose 300 mg/kg; outline: as §1
Mus musculus [8] = test: Anticonvulsant activity in F1 albino mouse assessed as protection against maximal electroshock-induced seizures at 300 mg/kg, ip after 0.25 hrs; type: functional, organism-based; design: dose 300 mg/kg; outline: as §1
Adenosine receptor A2a [9] = target: Adenosine receptor A2a (Rattus norvegicus, UniProt P30543); test: Displacement of [3H]MSX-2 from adenosine A2A receptor in rat brain striatal membrane; type: cell membranes
Sequence of Adenosine receptor A2a (Rattus norvegicus, UniProt P30543) (P30543 whole entry): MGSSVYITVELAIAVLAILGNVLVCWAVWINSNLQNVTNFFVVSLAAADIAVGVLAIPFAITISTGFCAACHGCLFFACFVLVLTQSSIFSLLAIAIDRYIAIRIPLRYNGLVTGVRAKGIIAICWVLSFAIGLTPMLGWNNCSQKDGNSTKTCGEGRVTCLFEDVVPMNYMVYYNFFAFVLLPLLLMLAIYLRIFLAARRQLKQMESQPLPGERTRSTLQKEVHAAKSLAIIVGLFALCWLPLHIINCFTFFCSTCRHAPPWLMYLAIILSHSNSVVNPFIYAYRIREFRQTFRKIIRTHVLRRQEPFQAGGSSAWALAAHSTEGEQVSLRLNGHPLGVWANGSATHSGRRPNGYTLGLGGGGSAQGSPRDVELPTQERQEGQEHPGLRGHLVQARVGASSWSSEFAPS

Mus musculus [10] = test: Anticonvulsant activity in F1 albino mouse assessed as protection against subcutaneous pentylenetetrazole-induced seizures at 300 mg/kg, ip after 0.25 hrs; type: functional, organism-based; design: dose 300 mg/kg; outline: as §1
[11] = target: T2, Adenosine receptor A1 (Rattus norvegicus) (UniProt P25099); test: Displacement of [3H]CCPA from adenosine A1 receptor in rat brain cortical membrane at 25 uM; type: cell membranes
T2 sequence (whole entry): T1 sequence (P25099 whole entry)

Mus musculus [12] = test: Anticonvulsant activity in F1 albino mouse assessed as protection against maximal electroshock-induced seizures at 300 mg/kg, ip after 4 hrs; type: functional, organism-based; design: dose 300 mg/kg; outline: as §1
Mus musculus [13] = test: Neurotoxicity in F1 albino mouse assessed as minimal motor impairment at 100 mg/kg, ip after 0.5 hrs by rotorod test; type: toxicity, organism-based; design: dose 100 mg/kg, route intraperitoneal; conditions: in vivo; outline: as §1
Mus musculus [14] = test: Anticonvulsant activity in F1 albino mouse assessed as protection against subcutaneous pentylenetetrazole-induced seizures at 300 mg/kg, ip after 1 hr; type: functional, organism-based; design: dose 300 mg/kg; outline: as §1
Mus musculus [15] = test: Anticonvulsant activity in F1 albino mouse assessed as protection against subcutaneous pentylenetetrazole-induced seizures at 300 mg/kg, ip after 4 hrs; type: functional, organism-based; design: dose 300 mg/kg; outline: as §1
Adenosine receptor A2b = target: T3, Adenosine receptor A2b (Homo sapiens, UniProt P29275); test: Displacement of [3H]PSB-603 from human recombinant adenosine A2B receptor expressed in CHO cells; type: cell-based
T3 sequence (P29275 whole entry): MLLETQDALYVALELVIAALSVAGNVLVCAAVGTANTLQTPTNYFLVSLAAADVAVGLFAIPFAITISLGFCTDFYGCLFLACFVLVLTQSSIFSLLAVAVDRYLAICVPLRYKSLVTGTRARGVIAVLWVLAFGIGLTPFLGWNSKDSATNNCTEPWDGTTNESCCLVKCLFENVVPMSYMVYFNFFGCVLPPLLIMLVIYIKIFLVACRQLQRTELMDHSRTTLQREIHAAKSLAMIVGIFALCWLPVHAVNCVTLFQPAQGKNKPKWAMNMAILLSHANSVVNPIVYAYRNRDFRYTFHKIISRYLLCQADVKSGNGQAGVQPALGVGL
Outline: (§3)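 CHO cell membranes expressing the human receptor. Radioligands: A1 [3H]CCPA; A2B [3H]ZM241385 or [3H]PSB-603; A3 [3H]PSB-11. […] Potent compounds run at 6–7 concentrations spanning 3 orders of magnitude; Ki ± SEM.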

Mus musculus [16] = test: Neurotoxicity in F1 albino mouse assessed as minimal motor impairment at 300 mg/kg, ip after 0.5 hrs by rotorod test; type: toxicity, organism-based; design: dose 300 mg/kg, route intraperitoneal; conditions: in vivo; outline: as §1
Adenosine receptor A2a [17] = target: Adenosine receptor A2a (Homo sapiens, UniProt P29274); test: Displacement of [3H]MSX-2 from human recombinant adenosine A2A receptor expressed in CHO cells; type: cell-based
Sequence of Adenosine receptor A2a (Homo sapiens, UniProt P29274) (P29274 whole entry): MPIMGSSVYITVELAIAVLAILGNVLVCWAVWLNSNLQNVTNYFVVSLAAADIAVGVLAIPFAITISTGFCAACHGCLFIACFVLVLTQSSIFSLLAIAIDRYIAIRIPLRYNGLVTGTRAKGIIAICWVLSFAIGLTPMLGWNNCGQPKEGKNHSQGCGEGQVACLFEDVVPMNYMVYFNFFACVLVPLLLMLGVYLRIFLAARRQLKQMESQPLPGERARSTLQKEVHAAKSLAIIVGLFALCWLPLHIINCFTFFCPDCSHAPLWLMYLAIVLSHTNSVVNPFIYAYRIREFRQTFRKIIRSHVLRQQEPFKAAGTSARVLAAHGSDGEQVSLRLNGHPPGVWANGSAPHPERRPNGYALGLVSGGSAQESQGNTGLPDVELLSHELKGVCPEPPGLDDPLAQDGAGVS

[18] = target: T4, Adenosine receptor A2b (Homo sapiens) (UniProt P29275); test: Displacement of [3H]PSB-603 from human recombinant adenosine A2B receptor expressed in CHO cells at 10 uM; type: cell-based; outline: as §3
T4 sequence (whole entry): T3 sequence (P29275 whole entry)

[19] = target: T5, Adenosine receptor A3 (Homo sapiens) (UniProt P0DMS8); test: Displacement of [3H]PSB-11 from human recombinant adenosine A3 receptor expressed in CHO cells at 10 uM; type: cell-based; outline: as §3
T5 sequence (whole entry): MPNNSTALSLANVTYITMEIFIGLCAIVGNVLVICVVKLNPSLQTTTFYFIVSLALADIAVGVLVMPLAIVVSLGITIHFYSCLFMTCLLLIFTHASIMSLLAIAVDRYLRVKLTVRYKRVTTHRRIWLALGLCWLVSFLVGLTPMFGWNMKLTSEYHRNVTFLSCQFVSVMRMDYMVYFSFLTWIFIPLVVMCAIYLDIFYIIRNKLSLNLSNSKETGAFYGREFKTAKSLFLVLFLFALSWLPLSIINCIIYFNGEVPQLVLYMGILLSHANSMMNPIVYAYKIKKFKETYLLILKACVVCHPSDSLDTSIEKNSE

Adenosine receptor A3 = target: T6, Adenosine receptor A3 (Homo sapiens, UniProt P0DMS8); test: Displacement of [3H]PSB-11 from human recombinant adenosine A3 receptor expressed in CHO cells; type: cell-based
T6 sequence (P0DMS8 whole entry): T5 sequence (whole entry)

CHO = test: Selectivity ratio of Ki for human recombinant adenosine A2A receptor expressed in CHO cells to Ki for adenosine A2A receptor in rat brain striatal membrane; type: cell-based; outline: as §2
[20] = target: T7, Adenosine receptor A1 (Homo sapiens) (UniProt P30542); test: Displacement of [3H]CCPA from human recombinant adenosine A1 receptor expressed in CHO cells at 10 uM; type: cell-based; outline: as §3
T7 sequence (whole entry): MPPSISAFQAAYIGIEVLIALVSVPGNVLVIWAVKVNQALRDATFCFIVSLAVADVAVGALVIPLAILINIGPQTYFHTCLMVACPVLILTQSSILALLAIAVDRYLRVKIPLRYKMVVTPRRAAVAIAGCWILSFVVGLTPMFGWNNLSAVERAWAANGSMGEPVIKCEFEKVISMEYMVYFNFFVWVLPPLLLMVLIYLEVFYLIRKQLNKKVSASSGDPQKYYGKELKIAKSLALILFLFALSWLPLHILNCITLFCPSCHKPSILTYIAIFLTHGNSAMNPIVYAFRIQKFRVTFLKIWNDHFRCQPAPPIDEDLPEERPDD

Adenosine receptor A1 [21] = target: T8, Adenosine receptor A1 (Homo sapiens, UniProt P30542); test: Displacement of [3H]CCPA from human recombinant adenosine A1 receptor expressed in CHO cells; type: cell-based
T8 sequence (P30542 whole entry): T7 sequence (whole entry)

Structure (SMILES) | Ki (Adenosine receptor A1 [1]) | Activity (Mus musculus [2]) | Ratio Ki (Rattus norvegicus) | Activity (Mus musculus [3]) | Activity (Mus musculus [4]) | Activity (Mus musculus [5]) | Activity (Mus musculus [6]) | Activity (Mus musculus [7]) | Activity (Mus musculus [8]) | Ki (Adenosine receptor A2a [9]) | Activity (Mus musculus [10]) | inhibition [11] | Activity (Mus musculus [12]) | Activity (Mus musculus [14]) | Activity (Mus musculus [15]) | Ki (Adenosine receptor A2b) | Activity (Mus musculus [16]) | Ki (Adenosine receptor A2a [17]) | inhibition [18] | inhibition [19] | further results
Cn1c(=O)c2c(nc3n2CCCCN3C2CCC(O)CC2)n(C)c1=O (mixture of isomers) | ≥ 25 µM | inactive | 7 | Active | Non-toxic | Non-toxic | Non-toxic | inactive | inactive | 3.81 µM | inactive | 44% | inactive | inactive | inactive | – | – | – | – | – | Activity (Mus musculus [13]): Non-toxic
Cn1c(=O)c2c(nc3n2CCCN3C2CCCCC2)n(C)c1=O | ≥ 25 µM | inactive | > 31 | Active | Non-toxic | Non-toxic | Non-toxic | inactive | inactive | 0.81 µM | inactive | 39% | inactive | inactive | inactive | > 10 µM | Non-toxic | 1.61 µM | 0% | 12% | Ki (Adenosine receptor A3): > 10 µM; Ratio Ki (CHO): 2; inhibition [20]: 37%; Ki (Adenosine receptor A1 [21]): > 10 µM
CC(=O)O[C@H]1CC[C@H](N2CCCn3c2nc2c3c(=O)n(C)c(=O)n2C)CC1 | > 10 µM | inactive | > 2 | inactive | Non-toxic | Non-toxic | Non-toxic | inactive | inactive | 6.2 µM | inactive | 5% | inactive | inactive | inactive | > 10 µM | Non-toxic | 21.9 µM | 0% | 27% | Ki (Adenosine receptor A3): > 10 µM; Ratio Ki (CHO): 3; inhibition [20]: 5%; Ki (Adenosine receptor A1 [21]): > 10 µM
Cn1c(=O)c2c(nc3n2CCCN3C2CCCCCC2)n(C)c1=O | > 10 µM | inactive | 4 | inactive | Non-toxic | Non-toxic | Non-toxic | inactive | inactive | 2.67 µM | inactive | 4% | inactive | inactive | inactive | > 10 µM | Non-toxic | 1.16 µM | 0% | 6% | Ki (Adenosine receptor A3): > 10 µM; inhibition [20]: 41%; Ki (Adenosine receptor A1 [21]): > 10 µM
Cn1c(=O)c2c(nc3n2CCCN3C2CCC2)n(C)c1=O | ≥ 10 µM | inactive | > 5 | inactive | Non-toxic | Non-toxic | Non-toxic | inactive | inactive | 1.93 µM | inactive | 39% | inactive | inactive | inactive | > 10 µM | Non-toxic | 0.847 µM | 21% | 5% | Ki (Adenosine receptor A3): > 10 µM; Ki (Adenosine receptor A1 [21]): 10.3 µM
